Reference: ChEMBL document CHEMBL1165851, “Synthesis and inhibitory evaluation of cyclohexen-2-yl- and cyclohexyl-substituted phenols and quinones to endothelial cell and cancer cells” (Eur J Med Chem, 2010)
pIC50: −log10 of the molar value.

Legend:
[1] = tested on: HUVEC; assay: Antiproliferative activity HUVEC after 96 hrs by MTT assay; conditions: for pIC50: Homo sapiens, HUVEC, 96 h, read-out: IC50; for IC50: huvec
[2] = tested on: A549; assay: Antiproliferative activity human A549 cells after 96 hrs by MTT assay; conditions: for pIC50: Homo sapiens, A549, 96 h, read-out: IC50; for IC50: a549
[3] = tested on: MCF7; assay: Antiproliferative activity human MCF7 cells after 96 hrs by MTT assay; conditions: for pIC50: Homo sapiens, MCF7, 96 h, read-out: IC50; for IC50: mcf7
[4] = tested on: Bel-7402; assay: Antiproliferative activity human Bel7402 cells after 96 hrs by MTT assay; conditions: for pIC50: Homo sapiens, Bel-7402, 96 h, read-out: IC50; for IC50: bel-7402
[5] = Antiproliferative activity human CCC-HPF1 cells after 20 hrs by MTT assay; type: cell-based; conditions: ccc-hpf1, 96 h, in the assay text read “96 hrs” for “20 hrs”
Outline: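 HUVECs isolated from fresh umbilical cords and used at passages 3–8, grown in EGM-2. A549 and Bel-7402 in RPMI 1640; MCF-7 and ccc-HPF-1 in DMEM; all at 37 °C, 5% CO2. Seeded 1000 (HUVEC, Bel-7402), 1500 (MCF-7, ccc-HPF-1) or 2000 (A549) cells/well and left 20 h. Compound then added from PBS dilutions (final DMSO 0.1%), triplicate, 96 h. Readout MTT viability; IC50/CC50 from viability versus concentration.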

Row | Structure (SMILES) | pIC50 [1] | pIC50 [2] | pIC50 [3] | pIC50 [4] | CC50 [5] | IC50 [1] | IC50 [2] | IC50 [3] | IC50 [4]
1 | Cc1ccc(C2C=CCCC2)c(O)c1O (stereo not given) | 4.57 | 4.45 | 4.49 | 4.52 | – | – | – | – | –
2 | CC1=CC(=O)C(C2C=CCCC2)=CC1=O (stereo not given) | 5.04 | 4.51 | ≤ 4.30 | ≤ 4.30 | – | – | – | – | –
3 | CC(C)(C)c1cc(O)c(C2CCCCC2)cc1O | 5.13 | 4.44 | ≤ 4.30 | 4.52 | – | – | – | – | –
4 | Oc1cccc2c1C1CCCCC1O2 (stereo not given) | – | – | – | – | Not Active | Not Active | Not Active | Not Active | Not Active
5 | Cc1c(O)ccc(C2C=CCCC2)c1O (stereo not given) | – | – | – | – | Not Active | Not Active | Not Active | Not Active | Not Active
6 | O=C1C=C(C2C=CCCC2)C(=O)c2ccccc21 (stereo not given) | 4.57 | 4.50 | 4.40 | 4.51 | – | – | – | – | –
7 | Oc1ccccc1C1C=CCCC1 (stereo not given) | 4.50 | ≤ 4.30 | ≤ 4.30 | ≤ 4.30 | – | – | – | – | –
8 | Oc1c(C2C=CCCC2)ccc(C2C=CCCC2)c1O (stereo not given) | 4.54 | ≤ 4.30 | ≤ 4.30 | ≤ 4.30 | – | – | – | – | –
9 | Cc1cc(O)c(O)c(C2C=CCCC2)c1 (stereo not given) | 4.82 | 4.46 | ≤ 4.30 | 4.57 | – | – | – | – | –
10 | Cc1cc(O)c(O)cc1C1C=CCCC1 (stereo not given) | 5.33 | 5.02 | 4.58 | 5.07 | – | – | – | – | –
11 | Cc1c(O)c(C2C=CCCC2)cc(C2C=CCCC2)c1O (stereo not given) | 4.48 | ≤ 4.30 | ≤ 4.30 | ≤ 4.30 | – | – | – | – | –
12 | Oc1cc(C2C=CCCC2)c(O)cc1C1C=CCCC1 (stereo not given) | 5.70 | ≤ 4.30 | ≤ 4.30 | ≤ 4.30 | – | – | – | – | –
13 | Oc1c(C2C=CCCC2)ccc2ccccc12 (stereo not given) | 4.66 | ≤ 4.30 | ≤ 4.30 | ≤ 4.30 | – | – | – | – | –
14 | Cc1cc(O)c(O)cc1C1CCCCC1 | 5.08 | 4.56 | 4.51 | 4.64 | – | – | – | – | –
15 | O=C1C=C(C2C=CCCC2)C(=O)C=C1C1C=CCCC1 (stereo not given) | 5.21 | ≤ 4.30 | ≤ 4.30 | ≤ 4.30 | – | – | – | – | –
16 | CC(C)(C)c1cc(O)c(C2C=CCCC2)cc1O (stereo not given) | 5.85 | ≤ 4.30 | ≤ 4.30 | ≤ 4.30 | – | – | – | – | –
17 | CC(C)(C)C1=CC(=O)C(C2C=CCCC2)=CC1=O (stereo not given) | 5.17 | ≤ 4.30 | ≤ 4.30 | ≤ 4.30 | – | – | – | – | –
18 | CC(C)(C)c1cc2c(cc1O)C1CCCCC1O2 (stereo not given) | 4.65 | ≤ 4.30 | ≤ 4.30 | ≤ 4.30 | – | – | – | – | –
19 | CC(C)(C)c1cc(O)cc(C2C=CCCC2)c1O (stereo not given) | 4.94 | ≤ 4.30 | ≤ 4.30 | ≤ 4.30 | – | – | – | – | –
20 | Oc1cc(C2CCCCC2)c(O)cc1C1CCCCC1 | 5.09 | ≤ 4.30 | ≤ 4.30 | ≤ 4.30 | – | – | – | – | –
21 | O=C1C=C(C2CCCCC2)C(=O)C=C1C1CCCCC1 | 5.11 | 4.50 | ≤ 4.30 | 4.50 | – | – | – | – | –
22 | CC(C)(C)C1=CC(=O)C(C2CCCCC2)=CC1=O | 5.22 | ≤ 4.30 | ≤ 4.30 | ≤ 4.30 | – | – | – | – | –
23 | Cc1cc(O)c2c(c1)OC1CCCCC21 (stereo not given) | – | – | – | – | Not Active | Not Active | Not Active | Not Active | Not Active
24 | CC(C)(C)c1cc(O)c(O)c(C2C=CCCC2)c1 (stereo not given) | 5.00 | ≤ 4.30 | ≤ 4.30 | ≤ 4.30 | – | – | – | – | –
25 | Cc1cc(O)c(C2C=CCCC2)c(O)c1 (stereo not given) | – | – | – | – | Not Active | Not Active | Not Active | Not Active | Not Active
26 | CO[C@@H]1[C@H](OC(=O)NC(=O)CCl)CCC2(CO2)[C@H]1[C@@]1(C)O[C@@H]1CC=C(C)C (single isomer, unassigned) [O-CHLOROACETYLCARBAMOYLFUMAGILLOL] | 8.05 | 4.30 | ≤ 4.30 | ≤ 4.30 | – | – | – | – | –
27 | COc1cccc2c1C(=O)c1c(O)c3c(c(O)c1C2=O)C[C@@](O)(C(=O)CO)C[C@@H]3O[C@H]1C[C@H](N)[C@H](O)[C@H](C)O1 [DOXORUBICIN] | – | – | – | 6.24 | – | – | – | – | –
28 | CC(=O)O[C@H]1C(=O)[C@@]2(C)[C@H]([C@H](OC(=O)c3ccccc3)[C@]3(O)C[C@H](OC(=O)[C@H](O)[C@@H](NC(=O)c4ccccc4)c4ccccc4)C(C)=C1C3(C)C)[C@]1(OC(C)=O)CO[C@@H]1C[C@@H]2O [PACLITAXEL] | – | 8.31 | – | – | – | – | – | – | –
